# Among all 2,500 compounds or so, about 1,200 (48%) were called active.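 How the source made its calls: active means mean activation above the low control average plus 3 SD, as set in the primary screen (cut at about 12% in these data); inactive means the rest.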 The set was probably picked from earlier hits. The list shows a part of the results.
# Target: Troponin I, cardiac muscle (Homo sapiens) + Troponin T, cardiac muscle (Homo sapiens) + Troponin C, slow skeletal and cardiac muscles (Homo sapiens) (UniProt P19429+P45379+P63316)
# Test: calcium sensitizers of cardiac thin filaments – biochemical, IANBD-TnC fluorescence, triplicate, confirmation (AID 504383);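 further: 0% = DMSO at 0.472 mM calcium and 100% = DMSO at 2.9 mM calcium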
# Conditions: IANBD-labeled cardiac RTF, Ca2+ sensitivity fluorescence; at 7.2 µM; stronger effect = higher value; scaled from EC20 to saturating calcium; tested at EC20 calcium, 0.472 mM
# Procedure, shortened: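 material = labelled regulated thin filaments | probe or stimulus = Ca2+ 0.472 mM, EC20 level | dosing = single nominal compound dose of 7.2 µM | schedule = 15 min at 25 °C | signal = fluorescence intensity of labelled filaments | evaluation = fluorescence gain scaled between EC20 and EC100 calcium controls | benchmarks = low control EC20 calcium, high control EC100 calcium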
row,SMILES,activation
1,COc1ccc(NC(=O)CCN2CC(C)OC(C)C2)c(OC)c1 (centres undefined),4.53% (inactive)
2,C=C1C(=O)O[C@@]23[C@H]1CC[C@@H](C)[C@@H]2CC[C@@]1(C)O[C@@H]31,11.9% (active)
3,Cc1ccc(S(=O)(=O)Nc2ccc3ncccc3c2[N+](=O)[O-])cc1,11.6% (inactive)
4,CCOC(=O)CC(=O)CSc1nc(-c2ccc3c(c2)OCO3)cc(C(F)(F)F)c1C#N,13.6% (active)
5,O=C(NC1CCCCC1)c1cc2nc3c(c(C(F)(F)F)n2n1)CCCC3,29.3% (active)
6,CC(C)Oc1ccc(/C(O)=C2/C(=O)C(=O)N(CCN3CCNCC3)C2c2cccc([N+](=O)[O-])c2)cc1 (centres undefined),6.36% (inactive)
7,CCN1CCN(C2=CC3=CC(=C(C#N)C#N)CCC3CC2)CC1 (centres undefined),0.71% (inactive)
8,CCC(CC)c1nnc(NC(=O)/C=C/c2ccco2)s1,18.8% (active)
9,COc1ccc(C2c3ccc(O)cc3Oc3ncn(Cc4ccco4)c(=N)c32)cc1 (centres undefined),15.9% (active)
10,CCCCN(Cc1ccccc1)S(=O)(=O)c1ccc2c(c1)n(C)c(=O)c(=O)n2C,2.32% (inactive)
11,NC(=O)C1CCN(c2ccc3c(c2)S(=O)(=O)c2ccccc2C3=O)CC1,5.74% (inactive)
12,O=C(NCC1CC1)c1cccc2c1C(=O)c1ccc(N3CCCC3)cc1S2(=O)=O,183% (active)
13,CCN(CC(=O)Nc1c(F)cccc1F)C(=O)CNC(=O)COc1ccccc1,-0.22% (inactive)
14,O=C(Nc1ccc(N2CCN(C(=O)c3ccco3)CC2)cc1)c1ccc(F)cc1,14.9% (active)
15,Cc1nc(-n2[nH]c3c(c2=O)CCCC3)[nH]c(=O)c1Cc1ccccc1,28% (active)
16,Cn1nc(-c2ccccc2)c(C(=O)Nc2ccc(C(F)(F)F)cc2)c1Cl,26.2% (active)
17,CSCC(O)Cn1ncc2ccccc2c1=O (centres undefined),5.97% (inactive)
18,N#Cc1c(NCCCO)nc(-c2ccccc2)c2c1CCCC2,16.7% (active)
19,CCOC(=O)c1c(NC(=O)CSc2nc3cc(Cl)ccc3c(=O)n2Cc2ccco2)sc(C(=O)N(C)C)c1C,9.02% (inactive)
20,CCc1ccccc1NC(=S)NCc1cccn1C,9.11% (inactive)
21,CSCC(C)N1CCC(n2nccc2NC(=O)CCCc2ccccc2)CC1 (centres undefined),162% (active)
22,COc1cccc(C(=O)Nc2cc(C(=O)NCc3ccc(C)cc3)ccc2N2CCC3(CC2)CC(c2cccc(Br)c2)=NO3)c1,5.62% (inactive)

row,SMILES,activation
1,O=C(CC1CCCC1)N1CCN(S(=O)(=O)c2ccccc2)CC1,3.96% (inactive)
2,O=C(COC(=O)C1(c2ccc(F)cc2)CCCC1)N1CCN(C(=O)c2ccco2)CC1,3.96% (inactive)
3,Cc1sc(NC(=O)CSc2nnc(C(C)C)n2C)c(C#N)c1C,80.6% (active)
4,CNc1ccc2c3c(cccc13)C(=O)N(C)C2=O,44.4% (active)
5,c1ccc(-n2ncc(-c3nn[nH]n3)n2)cc1,163% (active)
6,C[C@H]1COc2c(N3CCN(C)CC3)c(F)cc3c(=O)c(C(=O)O)cn1c23,6.23% (inactive)
7,NC(=O)NNC1=Nc2cccc3cccc1c23,6.47% (inactive)
8,N=c1oc2ccccc2cc1-c1nc(-c2ccccc2)cs1,4.19% (inactive)
9,COc1ccccc1C(=O)Oc1ccc2c(c1)O/C(=C\c1ccncc1)C2=O,31.6% (active)
10,CC1(C)C([N+](=O)[O-])C(c2ccc(F)cc2)NC(c2ccc(F)cc2)C1[N+](=O)[O-] (centres undefined),1.97% (inactive)
11,CCC(C)(C)n1nnnc1C(c1ccc(C)cc1)N1CCN(C(=O)c2ccco2)CC1 (centres undefined),4.34% (inactive)
12,Cc1ccc(NC(=O)O/N=C/c2ccc(F)cc2)cc1,8.78% (inactive)
13,Cc1noc(NS(=O)(=O)c2ccc(NC(=O)CSc3nc4c(cc3C#N)CCC4)cc2)c1C,12.5% (active)
14,COCCNC(=O)CSc1nc(N)c(NC(=O)c2ccccc2F)c(=O)[nH]1,11.4% (inactive)
15,NC(=O)C1CCN(C(=O)c2ccc(-c3ccccc3)cc2)CC1,64.1% (active)
16,CCOC(=O)C(C)(C)Sc1nc2c(cnn2-c2ccc(Cl)cc2)c(=O)[nH]1,185% (active)
17,N=C1/C(=C\c2coc3ccc(O)cc3c2=O)C(=O)N=C2SC=CN12,5.99% (inactive)
18,CCCCC1OC23CCCCC2C(C#N)(C#N)C1(C#N)C(=N)O3 (centres undefined),13% (active)
19,CC(=O)Nc1ccc2cc3ccc(NC(C)=O)cc3nc2c1,43% (active)
20,CC(C)(C)c1cc(NCc2ccccn2)n2ncc(-c3ccc(Cl)cc3)c2n1,7.76% (inactive)
21,CN(C)c1ccc(/C=C2\Oc3ccc(C#Cc4cccc(N)c4)cc3C2=O)cc1,4.36% (inactive)
22,COc1ccc2nc3ccccc3nc2c1NC(=O)c1ccc(Br)cc1,139% (active)

row,SMILES,activation
1,CCCCOc1cccc(C2C(C(=O)c3cccs3)=C(O)C(=O)N2Cc2cccnc2)c1 (centres undefined),-3.36% (inactive)
2,CN1CCC[C@@H]1CCNC(=O)c1cccc2c1C(=O)c1ccc(N3CCCC3)cc1S2(=O)=O,-0.88% (inactive)
3,Nc1cnccc1C(=O)O,26% (active)
4,Cc1ccc(Cn2c(O)c(N=NC(=S)Nc3ccccc3F)c3cc(S(=O)(=O)N4CCOCC4)ccc32)cc1,17.5% (active)
5,NC(=O)c1c(Nc2nc3c(F)cccc3s2)sc2c1CCCC2,-1.65% (inactive)
6,COc1ccccc1/C=C/CN1CCC(CO)(Cc2ccccc2)CC1,11.1% (inactive)
7,CC(OC(=O)/C(C#N)=C/c1ccc(N(C)C)cc1)C(=O)N(C)c1ccccc1 (centres undefined),17.5% (active)
8,COc1cc(NC(=O)C2CCCCN2)ccc1OCC(C)C (centres undefined),15.1% (active)
9,CCOC(=O)c1sc(N)c(C#N)c1COC(=O)CNC(=O)c1cc(OC)c(OC)c(OC)c1,67.4% (active)
10,CN(CC(=O)N1CCN(c2ncccn2)CC1)S(=O)(=O)c1ccc(Cl)cc1,4.61% (inactive)
11,O=C(c1ccncc1)N(Cc1ccccc1)Cc1nc2ccccc2c(=O)[nH]1,9.24% (inactive)
12,CN(C)c1ccc(/C=C/c2nc3ccccc3c(=O)n2-c2ccc(C(=O)O)cc2)cc1,2.26% (inactive)
13,O=C(Cn1c(=O)c(=O)n(Cc2ccccc2)c2ccc(Cl)cc21)Nc1ccc(F)cc1F,1.32% (inactive)
14,O=C1CCC(=O)N1CC(O)COc1ccccc1 (centres undefined),255% (active)
15,CC1C/C(=C/c2cccn2C)C(=O)/C(=C/c2cccn2C)C1 (centres undefined),11.4% (inactive)
16,O=C1c2ccccc2-c2onc3ccc(N4CCCC4)c1c23,9.75% (inactive)
17,Cn1cc(/C=C2\SC(=S)N(NC(=O)c3ccccc3)C2=O)c2ccccc21,40.9% (active)
18,Cc1cc(C(=O)NNC(=S)NCc2ccccc2)cs1,7.2% (inactive)
19,CC1=Nc2ccccc2/C1=C\c1nc(-c2ccc(F)cc2)oc1O,7.33% (inactive)
20,Nc1ccc(S(N)(=O)=O)cc1N,600% (active)
